Measurements reported in ChEMBL document CHEMBL4689842, “EUbOPEN Chemogenomics Library wave 1” (2021).

Tested on: Fibroblast
Assay: Multiplex assay against human fibroblast
Format: toxicity, cell-based
Procedure, shortened: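 With compound added, live cells were imaged on a CQ1 microscope at 37°C and 5% CO2; staining with Hoechst33342, BioTracker Green Microtubule Cytoskeleton Dye, MitoTracker Red and Annexin V Alexa Fluor 680 had been done at seeding. The CellPathfinder machine-learning gating scheme split cells into Hoechst high-intensity objects or normal cells, normal cells into healthy, pyknosed or fragmented nuclei, and pyknosed cells into mitotic or apoptotic. The tubulin, mitochondrial-mass and membrane-permeability phenotypes are per cents of healthy-nucleus cells.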

[1] = 12 h, 1 µM, compound concentration 1 uM, replicate 1
[2] = 12 h, 1 µM, compound concentration 1 uM, replicate 2
[3] = 12 h, 10 µM, compound concentration 10 uM, replicate 1
[4] = 12 h, 10 µM, compound concentration 10 uM, replicate 2
[5] = 24 h, 1 µM, compound concentration 1 uM, replicate 1
[6] = 24 h, 1 µM, compound concentration 1 uM, replicate 2
[7] = 24 h, 10 µM, compound concentration 10 uM, replicate 1
[8] = 24 h, 10 µM, compound concentration 10 uM, replicate 2
[9] = 48 h, 1 µM, compound concentration 1 uM, replicate 1
[10] = 48 h, 1 µM, compound concentration 1 uM, replicate 2
[11] = 48 h, 10 µM, compound concentration 10 uM, replicate 1
[12] = 48 h, 10 µM, compound concentration 10 uM, replicate 2

## CC(C)(O)CNc1ncc(-c2ccnc(Nc3ccnc(Cl)c3)n2)c(CC2CC2)n1
[1]
  Population Apoptotic (%): 59%
  Population Fragmented Nuclei (%): 27%
  Population Healthy Nuclei (%): 46%
  Population Hoechst High Intensity Objects (%): 14%
  Population Membrane Permeable-Phenotype (%): 35%
  Population Mitochondria Different-Phenotype (%): 6%
  Population Mitotic Cells (%): 40%
  Population Normal (%): 85%
  Population Pyknosed Nuclei (%): 25%
  Population Tubulin-Different-Phenotype (%): 54%
  Total Cell Count: 121
[2]
  Population Apoptotic (%): 9%
  Population Fragmented Nuclei (%): 9%
  Population Healthy Nuclei (%): 78%
  Population Hoechst High Intensity Objects (%): 5%
  Population Membrane Permeable-Phenotype (%): 5%
  Population Mitochondria Different-Phenotype (%): 17%
  Population Mitotic Cells (%): 90%
  Population Normal (%): 94%
  Population Pyknosed Nuclei (%): 12%
  Population Tubulin-Different-Phenotype (%): 14%
  Total Cell Count: 97
[3]
  Population Apoptotic (%): 58%
  Population Fragmented Nuclei (%): 32%
  Population Healthy Nuclei (%): 24%
  Population Hoechst High Intensity Objects (%): 7%
  Population Membrane Permeable-Phenotype (%): 18%
  Population Mitochondria Different-Phenotype (%): 45%
  Population Mitotic Cells (%): 41%
  Population Normal (%): 92%
  Population Pyknosed Nuclei (%): 43%
  Population Tubulin-Different-Phenotype (%): 90%
  Total Cell Count: 97
[4]
  Population Apoptotic (%): 15%
  Population Fragmented Nuclei (%): 10%
  Population Healthy Nuclei (%): 64%
  Population Membrane Permeable-Phenotype (%): 28%
  Population Mitochondria Different-Phenotype (%): 96%
  Population Mitotic Cells (%): 84%
  Population Pyknosed Nuclei (%): 26%
  Population Tubulin-Different-Phenotype (%): 100%
  Total Cell Count: 93
[5]
  Population Apoptotic (%): 53%
  Population Fragmented Nuclei (%): 35%
  Population Healthy Nuclei (%): 51%
  Population Hoechst High Intensity Objects (%): 10%
  Population Membrane Permeable-Phenotype (%): 31%
  Population Mitochondria Different-Phenotype (%): 0%
  Population Mitotic Cells (%): 46%
  Population Normal (%): 90%
  Population Pyknosed Nuclei (%): 12%
  Population Tubulin-Different-Phenotype (%): 53%
  Total Cell Count: 130
[6]
  Population Apoptotic (%): 20%
  Population Fragmented Nuclei (%): 11%
  Population Healthy Nuclei (%): 74%
  Population Hoechst High Intensity Objects (%): 4%
  Population Membrane Permeable-Phenotype (%): 10%
  Population Mitochondria Different-Phenotype (%): 20%
  Population Mitotic Cells (%): 80%
  Population Normal (%): 95%
  Population Pyknosed Nuclei (%): 15%
  Population Tubulin-Different-Phenotype (%): 16%
  Total Cell Count: 136
[7]
  Population Apoptotic (%): 63%
  Population Fragmented Nuclei (%): 20%
  Population Healthy Nuclei (%): 32%
  Population Hoechst High Intensity Objects (%): 8%
  Population Membrane Permeable-Phenotype (%): 28%
  Population Mitochondria Different-Phenotype (%): 60%
  Population Mitotic Cells (%): 36%
  Population Normal (%): 91%
  Population Pyknosed Nuclei (%): 47%
  Population Tubulin-Different-Phenotype (%): 89%
  Total Cell Count: 95
[8]
  Population Apoptotic (%): 47%
  Population Fragmented Nuclei (%): 14%
  Population Healthy Nuclei (%): 40%
  Population Hoechst High Intensity Objects (%): 14%
  Population Membrane Permeable-Phenotype (%): 47%
  Population Mitochondria Different-Phenotype (%): 89%
  Population Mitotic Cells (%): 52%
  Population Normal (%): 85%
  Population Pyknosed Nuclei (%): 44%
  Population Tubulin-Different-Phenotype (%): 100%
  Total Cell Count: 105
[9]
  Population Apoptotic (%): 100%
  Population Fragmented Nuclei (%): 51%
  Population Healthy Nuclei (%): 46%
  Population Hoechst High Intensity Objects (%): 18%
  Population Membrane Permeable-Phenotype (%): 27%
  Population Mitochondria Different-Phenotype (%): 3%
  Population Mitotic Cells (%): 0%
  Population Normal (%): 81%
  Population Tubulin-Different-Phenotype (%): 24%
  Total Cell Count: 143
[10]
  Population Apoptotic (%): 50%
  Population Fragmented Nuclei (%): 18%
  Population Healthy Nuclei (%): 78%
  Population Hoechst High Intensity Objects (%): 10%
  Population Membrane Permeable-Phenotype (%): 22%
  Population Mitochondria Different-Phenotype (%): 1%
  Population Mitotic Cells (%): 50%
  Population Normal (%): 89%
  Population Pyknosed Nuclei (%): 2%
  Population Tubulin-Different-Phenotype (%): 40%
  Total Cell Count: 84
[11]
  Population Apoptotic (%): 54%
  Population Fragmented Nuclei (%): 49%
  Population Healthy Nuclei (%): 29%
  Population Hoechst High Intensity Objects (%): 15%
  Population Membrane Permeable-Phenotype (%): 12%
  Population Mitochondria Different-Phenotype (%): 41%
  Population Mitotic Cells (%): 45%
  Population Normal (%): 84%
  Population Pyknosed Nuclei (%): 21%
  Population Tubulin-Different-Phenotype (%): 93%
  Total Cell Count: 123
[12]
  Population Apoptotic (%): 29%
  Population Fragmented Nuclei (%): 23%
  Population Healthy Nuclei (%): 58%
  Population Hoechst High Intensity Objects (%): 9%
  Population Membrane Permeable-Phenotype (%): 7%
  Population Mitochondria Different-Phenotype (%): 51%
  Population Mitotic Cells (%): 70%
  Population Normal (%): 90%
  Population Pyknosed Nuclei (%): 17%
  Population Tubulin-Different-Phenotype (%): 96%
  Total Cell Count: 106
